These results are taken from ChEMBL document CHEMBL1137402, “Synthesis and biological evaluation of 2-(3',4',5'-trimethoxybenzoyl)-3-amino 5-aryl thiophenes as a new class of tubulin inhibitors” (J Med Chem, 2006).

The structures appear in SMILES notation.

For the first test, the target named is Tubulin. Kind of test: Inhibition of tubulin polymerization. It counts as functional, Homo sapiens. The gist of the method: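 Tubulin assembly assay with tubulin at 10 µM. IC50 taken for inhibition of polymerization.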
Molecule `COc1cc(C(=O)c2sc(-c3ccc(F)cc3)cc2N)cc(OC)c1OC` returned an IC50 of 1500 nM.

Take `COc1cc(C(=O)c2cc(-c3ccc(C)cc3)sc2N)cc(OC)c1OC`: the IC50 is 800 nM.

The target of the next test is Tubulin (Homo sapiens) (UniProt P68371+Q9H4B7+P0DPH7+P68366+Q13509+Q71U36+P04350+Q3ZCM7+P07437+P68363+Q9BQE3+Q6PEY2+Q13885+Q9BVA1+Q9BUF5). Kind of test: Inhibition of [3H]colchicine binding to tubulin at 1 uM. The class given is protein-complex assay. The gist of the method:
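Binding of [3H]colchicine to tubulin. Tubulin at 1 µM, [3H]colchicine at 5 µM, inhibitor at 1 µM. Read-out is percent inhibition of colchicine binding.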
`COc1cc(C(=O)c2sc(-c3ccc(F)cc3)cc2N)cc(OC)c1OC` yielded an inhibition of 70%.

`COc1cc(C(=O)c2cc(-c3ccc(C)cc3)sc2N)cc(OC)c1OC` showed an inhibition of 90%.

The next test deals with FM3A. Kind of test: Antiproliferative activity against mouse FM3A cells. It counts as functional, cell-based.
For `COc1cc(C(=O)c2sc(-c3cc(OC)c(OC)c(OC)c3)cc2N)cc(OC)c1OC`, inhibition was half-maximal at 3500 nM (IC50).

`COc1cc(C(=O)c2sc(-c3ccc(C(F)(F)F)cc3)cc2N)cc(OC)c1OC` gave an IC50 of 540 nM.

Consider `CCOc1ccc(-c2cc(N)c(C(=O)c3cc(OC)c(OC)c(OC)c3)s2)cc1`, for which half-maximal inhibition (IC50) required 510 nM.

With `COc1cc(C(=O)c2sc(-c3ccc(-c4ccccc4)cc3)cc2N)cc(OC)c1OC`, the IC50 is greater than 10000 nM.

Turning to `COc1cc(C(=O)c2sc(-c3ccc([N+](=O)[O-])cc3)cc2N)cc(OC)c1OC`, the IC50 was determined as 64 nM.

For the molecule `COc1cc(C(=O)c2sc(-c3ccc(Cl)cc3)cc2N)cc(OC)c1OC`, the midpoint of inhibition, the IC50, lay at 90 nM.

With `COc1cc(C(=O)c2sc(-c3ccc(Cl)c(Cl)c3)cc2N)cc(OC)c1OC`, the IC50 came to 400 nM.

Molecule `COc1cc(C(=O)c2sc(-c3ccncc3)cc2N)cc(OC)c1OC` returned an IC50 of 150 nM.

Regarding `COc1cc(C(=O)c2sc(-c3ccc(Br)cc3)cc2N)cc(OC)c1OC`, inhibition was half-maximal at 150 nM (IC50).

For `COc1cc(C(=O)c2sc(-c3ccc(F)cc3)cc2N)cc(OC)c1OC`, the IC50 was found to be 16 nM.

For the molecule `COc1cc(C(=O)c2sc(-c3ccc(I)cc3)cc2N)cc(OC)c1OC`, 420 nM corresponded to half-maximal inhibition (IC50).

Another test has as its system L1210. Kind of test: Antiproliferative activity against mouse L1210 cells. The class given is functional, cell-based. The gist of the method:
(§1)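 Tumor cell proliferation assay. IC50 is the compound concentration giving 50% inhibition of proliferation, taken from dose-response curves. Reported as mean ± SE from at least three independent experiments.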
The molecule `COc1cc(C(=O)c2sc(-c3cc(OC)c(OC)c(OC)c3)cc2N)cc(OC)c1OC` displayed a half-maximal inhibitory concentration (IC50) of 2300 nM.

`COc1cc(C(=O)c2sc(-c3ccc(C(F)(F)F)cc3)cc2N)cc(OC)c1OC` returned an IC50 of 370 nM.

`COc1ccc(/C=C\c2cc(OC)c(OC)c(OC)c2)cc1O` [COMBRETASTATIN A4] registered an IC50 of 2.8 nM.

As to `CCOc1ccc(-c2cc(N)c(C(=O)c3cc(OC)c(OC)c(OC)c3)s2)cc1`, the IC50 amounted to 590 nM.

`COc1cc(C(=O)c2sc(-c3ccc(-c4ccccc4)cc3)cc2N)cc(OC)c1OC` showed an IC50 greater than 10000 nM.

For the molecule `COc1cc(C(=O)c2sc(-c3ccc([N+](=O)[O-])cc3)cc2N)cc(OC)c1OC`, the IC50 turned out to be 100 nM.

In turn, `COc1cc(C(=O)c2sc(-c3ccc(Cl)cc3)cc2N)cc(OC)c1OC` showed a half-maximal inhibitory concentration (IC50) of 93 nM.

In turn, `COc1cc(C(=O)c2sc(-c3ccc(Cl)c(Cl)c3)cc2N)cc(OC)c1OC` had a 50% inhibitory concentration (IC50) of 260 nM.

As for `COc1cc(C(=O)c2sc(-c3ccncc3)cc2N)cc(OC)c1OC`, it took 180 nM to reach half-maximal inhibition (IC50).

For the molecule `COc1cc(C(=O)c2sc(-c3ccc(Br)cc3)cc2N)cc(OC)c1OC`, the midpoint of inhibition, the IC50, lay at 100 nM.

Turning to `COc1cc(C(=O)c2sc(-c3ccc(F)cc3)cc2N)cc(OC)c1OC`, the IC50 turned out to be 20 nM.

In the case of `COc1cc(C(=O)c2sc(-c3ccc(I)cc3)cc2N)cc(OC)c1OC`, the IC50 is 400 nM.

The next test deals with MOLT-4. Kind of test: Antiproliferative activity against human Molt4/C8 cells. It counts as functional, cell-based. The gist of the method: as §1
As for `COc1cc(C(=O)c2sc(-c3cc(OC)c(OC)c(OC)c3)cc2N)cc(OC)c1OC`, the midpoint of inhibition, the IC50, lay at 1200 nM.

The molecule `COc1cc(C(=O)c2sc(-c3ccc(C(F)(F)F)cc3)cc2N)cc(OC)c1OC` gave a concentration for half-maximal inhibition (IC50) of 250 nM.

For the molecule `COc1ccc(/C=C\c2cc(OC)c(OC)c(OC)c2)cc1O` [COMBRETASTATIN A4], the midpoint of inhibition, the IC50, lay at 1.6 nM.

Molecule `CCOc1ccc(-c2cc(N)c(C(=O)c3cc(OC)c(OC)c(OC)c3)s2)cc1` registered an IC50 of 240 nM.

`COc1cc(C(=O)c2sc(-c3ccc(-c4ccccc4)cc3)cc2N)cc(OC)c1OC` came in with an IC50 greater than 10000 nM.

On to `COc1cc(C(=O)c2sc(-c3ccc([N+](=O)[O-])cc3)cc2N)cc(OC)c1OC`, for which 110 nM corresponded to half-maximal inhibition (IC50).

Molecule `COc1cc(C(=O)c2sc(-c3ccc(Cl)cc3)cc2N)cc(OC)c1OC` registered an IC50 of 77 nM.

On to `COc1cc(C(=O)c2sc(-c3ccc(Cl)c(Cl)c3)cc2N)cc(OC)c1OC`, for which the IC50 was 270 nM.

For `COc1cc(C(=O)c2sc(-c3ccncc3)cc2N)cc(OC)c1OC`, half-maximal inhibition (IC50) required 88 nM.

Consider `COc1cc(C(=O)c2sc(-c3ccc(Br)cc3)cc2N)cc(OC)c1OC`, for which half-maximal inhibition (IC50) required 92 nM.

Consider `COc1cc(C(=O)c2sc(-c3ccc(F)cc3)cc2N)cc(OC)c1OC`, for which the half-maximal inhibitory concentration (IC50) came out at 12 nM.

In the case of `COc1cc(C(=O)c2sc(-c3ccc(I)cc3)cc2N)cc(OC)c1OC`, half-maximal inhibition (IC50) required 190 nM.

The subject of a further test is CCRF-CEM. Briefly: Antiproliferative activity against human CEM cells. The class given is functional, cell-based.
Take `COc1cc(C(=O)c2sc(-c3cc(OC)c(OC)c(OC)c3)cc2N)cc(OC)c1OC`: the half-maximal inhibitory concentration (IC50) was determined as 840 nM.

The molecule `COc1cc(C(=O)c2sc(-c3ccc(C(F)(F)F)cc3)cc2N)cc(OC)c1OC` had an IC50 of 270 nM.

With `CCOc1ccc(-c2cc(N)c(C(=O)c3cc(OC)c(OC)c(OC)c3)s2)cc1`, the 50% inhibitory concentration (IC50) stood at 270 nM.

`COc1cc(C(=O)c2sc(-c3ccc(-c4ccccc4)cc3)cc2N)cc(OC)c1OC` registered an IC50 greater than 10000 nM.

Molecule `COc1cc(C(=O)c2sc(-c3ccc([N+](=O)[O-])cc3)cc2N)cc(OC)c1OC` showed an IC50 of 99 nM.

In turn, `COc1cc(C(=O)c2sc(-c3ccc(Cl)cc3)cc2N)cc(OC)c1OC` came in with an IC50 of 70 nM.

`COc1cc(C(=O)c2sc(-c3ccc(Cl)c(Cl)c3)cc2N)cc(OC)c1OC` returned an IC50 of 290 nM.

On to `COc1cc(C(=O)c2sc(-c3ccncc3)cc2N)cc(OC)c1OC`, for which the IC50 was found to be 110 nM.

The molecule `COc1cc(C(=O)c2sc(-c3ccc(Br)cc3)cc2N)cc(OC)c1OC` returned a half-inhibitory concentration (IC50) of 86 nM.

For `COc1cc(C(=O)c2sc(-c3ccc(F)cc3)cc2N)cc(OC)c1OC`, 15 nM corresponded to half-maximal inhibition (IC50).

Take `COc1cc(C(=O)c2sc(-c3ccc(I)cc3)cc2N)cc(OC)c1OC`: the midpoint of inhibition, the IC50, lay at 150 nM.

As a reminder, the IC50 is the concentration that inhibits the measured activity by half. The inhibition is the change of the read-out against control, counted positive when it falls.
